Measurements of several laboratories.
Lines come from different studies, so protocols differ.
Target: Ephrin type-A receptor 4 (EPHA4, Homo sapiens, UniProt P54764)

`CN(c1nccc(-c2cnn3ncccc23)n1)C1CC1` gave a remaining binding of 100% (binding; 1 µM).
With `C=CC(=O)N1CCC(C(=O)NCC(=O)N2CCN(c3nc(-c4cnc(N)nc4C(F)F)nc(N4CCOCC4)n3)CC2)CC1` the remaining binding was 94% (binding; competition with immobilised ligand; 1 µM).
For `COc1ncc2cc3ccccc3nc2c1C#N`, the remaining binding was 100% (cell-free assay; competition with immobilised ligand; 5 µM).
`NS(=O)(=O)c1cc(NC(=O)Cc2ccccc2)ccc1Oc1cccc(Cl)c1` gave a remaining binding of 97% (cell-free assay; competition with immobilised ligand; 1 µM).
`O=C(c1ccc(Nc2ncc(Cl)c(-c3ccc(Cl)s3)n2)cc1)N1CCC(N2CCCC2)CC1` has a remaining binding of 84% (binding; competition with immobilised ligand; 1 µM).
With `c1ccc(N2CCN(Cc3nc4ccccc4[nH]3)CC2)nc1` the remaining binding was 100% (cell-free assay; competition with immobilised ligand; 1 µM).
With `CN(C)c1nccc(-c2cnn3ncccc23)n1` the remaining binding was 99% (binding; 1 µM).
For `Cc1cnc(Nc2ccc(C(=O)N3CCC(N4CCCC4)CC3)cc2)nc1-c1cc2ccccc2s1`, the remaining binding was 57% (binding; competition with immobilised ligand; 1 µM).
`O=C(NCC1CCOCC1)c1n[nH]cc1NC(=O)c1c(F)cccc1F` has a remaining binding of 100% (binding; competition with immobilised ligand; 1 µM).
`N[C@@H]1CCN(c2nccc(-c3cnn4ncccc34)n2)C1` has a remaining binding of 97% (binding; 1 µM).
With `O=C(NCc1ncc(C(F)(F)F)cc1Cl)c1ccc2c(c1)C1(CCS(=O)(=O)CC1)[C@H](C1CC1)N2S(=O)(=O)c1ccc(F)cc1` the remaining binding was 100% (cell-free assay; competition with immobilised ligand; 1 µM).
For `O=C(c1ccc(Nc2ncc(Cl)c(-c3cc4ccccc4s3)n2)cc1)N1CCC(N2CCCC2)CC1`, the remaining binding was 65% (binding; competition with immobilised ligand; 1 µM).
`CNC(=O)c1ccc(Nc2ncc(C(F)(F)F)c(NCc3nccnc3N(C)S(C)(=O)=O)n2)cc1` has a remaining binding of 99% (cell-free assay; competition with immobilised ligand; 0.1 µM).
`COc1ccnn2ncc(-c3ccnc(N(C)C)n3)c12` has a remaining binding of 95% (binding; 1 µM).
The remaining binding of `O=C(N1CCS(=O)(=O)CC1)N1C[C@H](c2ccc(OC(F)(F)F)cc2)C[C@H](c2nc(C3CC3)no2)C1` is reported as 100% (cell-free assay; competition with immobilised ligand; 1 µM).
With `COc1cnc(Nc2cccc(S(N)(=O)=O)c2)nc1N1CCN(c2ccccc2)CC1` the remaining binding was 97% (binding; competition with immobilised ligand; 1 µM).
The remaining binding of `C[C@H]1CCN(c2nccc(-c3cnn4ncccc34)n2)C1` is reported as 86% (binding; 1 µM).
For `CNC(=O)[C@@H]1CC[C@@H](n2c(-c3ccc4cnccc4c3)nc3ccc(C(=O)NCc4cccc(C(N)=O)c4)cc32)C1`, the remaining binding was 98% (binding; competition with immobilised ligand; 1 µM).
The remaining binding of `CC(=O)Nc1c(C(C)=O)c(=O)n(C)c2nc(-c3ccc(Cl)cc3Cl)c(-c3ccc(Cl)cc3)cc12` is reported as 96% (cell-free assay; competition with immobilised ligand; 1 µM).
`F[C@@H]1CCN(c2nccc(-c3cnn4ncccc34)n2)C1` has a remaining binding of 100% (binding; 1 µM).
`O=c1nc(-c2ccccn2)sc2ccccc12` has a remaining binding of 100% (cell-free assay; competition with immobilised ligand; 1 µM).
`C[C@@H](c1ccc(-n2cnc3c(N)ncnc32)cc1)N1CCc2nn(C)c(Cc3ccccc3)c2C1=O` gave a remaining binding of 97% (binding; competition with immobilised ligand; 0.1 µM).
